Results: ChEMBL document CHEMBL2396571, “Synthesis and biological evaluation of C-glucosides with azulene rings as selective SGLT2 inhibitors for the treatment of type 2 diabetes mellitus: discovery of YM543” (Bioorg Med Chem, 2013)
Activity calls are given as the source filed them. No cut-off for these calls is given here.

Legend:
Homo sapiens = species on record: Homo sapiens; assay: Selectivity ratio of IC50 for human SGLT1 to IC50 for human SGLT2
[1] = target: T1, Sodium/glucose cotransporter 2 (Homo sapiens, UniProt P31639); assay: Inhibition of human SGLT2 expressed in CHO cells assessed as [14C]-methyl-alpha-D-glucopyranoside accumulation; assay type: cell-based
T1 sequence (P31639 whole entry): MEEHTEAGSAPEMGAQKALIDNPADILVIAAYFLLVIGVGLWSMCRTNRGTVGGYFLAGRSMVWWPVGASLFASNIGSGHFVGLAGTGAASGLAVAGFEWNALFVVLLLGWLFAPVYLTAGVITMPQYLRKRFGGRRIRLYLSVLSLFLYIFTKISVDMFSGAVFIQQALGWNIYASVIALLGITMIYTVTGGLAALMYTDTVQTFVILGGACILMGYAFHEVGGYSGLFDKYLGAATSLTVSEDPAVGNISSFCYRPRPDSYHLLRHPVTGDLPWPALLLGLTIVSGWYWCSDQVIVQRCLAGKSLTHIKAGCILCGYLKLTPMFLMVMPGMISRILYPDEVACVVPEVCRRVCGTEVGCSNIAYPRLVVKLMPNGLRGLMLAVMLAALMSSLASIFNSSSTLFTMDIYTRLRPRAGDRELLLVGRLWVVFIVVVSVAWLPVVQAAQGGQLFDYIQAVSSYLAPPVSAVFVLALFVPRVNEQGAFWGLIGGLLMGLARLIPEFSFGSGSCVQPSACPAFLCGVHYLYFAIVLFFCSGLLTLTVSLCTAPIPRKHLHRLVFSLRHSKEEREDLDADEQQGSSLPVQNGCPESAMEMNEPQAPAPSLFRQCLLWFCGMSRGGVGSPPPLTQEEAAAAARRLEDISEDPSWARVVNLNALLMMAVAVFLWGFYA

Mus musculus [2] = assay: Antihyperglycemic activity in KK/Ay type-2 diabetic mouse model assessed as increase in urinary glucose excretion at => 0.3 mg/kg, po measured over 12 hrs; assay type: functional, organism-based; design: dose 0.3 mg/kg; details: Urine
[3] = Half life in Sprague-Dawley rat at 1 mg/kg, iv; assay type: ADME, organism-based; design: dose 1 mg/kg, route intravenous; details: in vivo
In short: (§1)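 Male Sprague–Dawley rats, bought at 5–7 weeks of age. A single 1.0 mg/kg intravenous dose or a single 3 mg/kg oral dose was given. Plasma pharmacokinetic parameters were derived: T1/2, CLtot, Vdss, Cmax, Tmax, AUC(0–inf) and oral bioavailability F.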

[4] = Oral bioavailability in Sprague-Dawley rat at 3 mg/kg; assay type: ADME, organism-based; details: in vivo; in short: as §1
[5] = Cmax in Sprague-Dawley rat at 3 mg/kg, po; assay type: ADME, organism-based; design: dose 3 mg/kg, route oral; details: in vivo; in short: as §1
[6] = Ratio of drug level in kidney to plasma in Sprague-Dawley rat at 1 mg/kg, iv and 3 mg/kg, po; assay type: ADME, organism-based
In short: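 Male Sprague–Dawley rats received a single 1.0 mg/kg iv or a single 3 mg/kg oral dose. Drug concentration in kidney was compared with that in plasma.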

Rattus norvegicus [7] = assay: Antihyperglycemic activity in streptozotocin-induced type-1 diabetes mellitus rat model assessed as reduction of blood glucose level at 0.1 to 3 mg/kg, po measured for 8 hrs
[8] = Half life in Sprague-Dawley rat at 3 mg/kg, po; assay type: ADME, organism-based; design: dose 3 mg/kg, route oral; details: in vivo; in short: as §1
[9] = Tmax in Sprague-Dawley rat at 3 mg/kg, po; assay type: ADME, organism-based; design: dose 3 mg/kg, route oral; details: in vivo; in short: as §1
Mus musculus [10] = assay: Antihyperglycemic activity in KK/Ay type-2 diabetic mouse model assessed as reduction of blood glucose level at 3 mg/kg, po measured for 8 hrs relative to vehicle-treated control; assay type: functional; design: scale not given: the % may be the effect or the level left
In short: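 KK/Ay mice in the fed condition were given a single oral dose (0.1–3 mg/kg). Blood glucose was followed over time, and suppression of glucose AUC was calculated relative to vehicle. Mean ± SEM, 6 animals per group.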

Mus musculus [11] = assay: Antihyperglycemic activity in po dosed KK/Ay type-2 diabetic mouse model assessed as increase in urinary glucose excretion measured over 24 hrs; assay type: functional, organism-based; details: Urine
Rattus norvegicus [12] = assay: Volume of distribution at steady state in Sprague-Dawley rat at 1 mg/kg, iv; assay type: ADME, organism-based; design: dose 1 mg/kg, route intravenous; details: in vivo; in short: as §1
[13] = AUC (0 to infinity) in Sprague-Dawley rat at 1 mg/kg, iv; assay type: ADME, organism-based; design: time infinity, dose 1 mg/kg, route intravenous; details: plasma; in short: as §1

Row | Ratio IC50 (Homo sapiens) | IC50 [1] | Structure (SMILES) | further results
1 | > 10 | 970 nM | OC[C@H]1O[C@@H](c2cccc(Cc3cc4cccccc-4c3Cc3ccccc3)c2)[C@H](O)[C@@H](O)[C@@H]1O | 
2 | > 0.8 | 12000 nM | CC(=O)c1c(Cc2cccc([C@@H]3O[C@H](CO)[C@@H](O)[C@H](O)[C@H]3O)c2)cc2cccccc1-2 | 
3 | 2100 |  | COc1ccc(Cc2cc3cccccc-3c2)cc1[C@@H]1O[C@H](CO)[C@@H](O)[C@H](O)[C@H]1O | 
4 | 280 |  | OC[C@H]1O[C@@H](c2cc(Cc3cc4cccccc-4c3)ccc2O)[C@H](O)[C@@H](O)[C@@H]1O [YM-543 FREE ACID] | Activity (Mus musculus [2]): Active; half-life [3]: 54 min; bioavailability [4]: 29%; Cmax [5]: 101 ng/mL; Kp [6]: 23; Activity (Rattus norvegicus [7]): Active; half-life [8]: 78 min; Tmax [9]: 30 min; Activity (Mus musculus [10]): 56%; Activity (Mus musculus [11]): Dose-dependent effect; Vdss (Rattus norvegicus [12]): 3.36 L/kg; AUC(0-inf) [13]: 403 ng·h/mL
5 | 35 | 17 nM | COc1ccc([C@@H]2O[C@H](CO)[C@@H](O)[C@H](O)[C@H]2O)cc1Cc1cc2cccccc-2c1 | 
6 | 123 | 39 nM | OC[C@H]1O[C@@H](c2cc(Cc3cc4cccccc-4c3)ccc2F)[C@H](O)[C@@H](O)[C@@H]1O | 
7 | 140 | 7.9 nM | OC[C@H]1O[C@@H](c2ccc(Cl)c(Cc3cc4cccccc-4c3)c2)[C@H](O)[C@@H](O)[C@@H]1O | 

Second part, the compound before the results:

Row | Structure (SMILES) | Ratio IC50 (Homo sapiens) | IC50 [1] | further results
8 | OC[C@H]1O[C@@H](c2ccc(F)c(Cc3cc4cccccc-4c3)c2)[C@H](O)[C@@H](O)[C@@H]1O | 610 | 14 nM | 
9 | OC[C@H]1O[C@@H](c2cccc(Cc3cc4cccccc-4c3)c2)[C@H](O)[C@@H](O)[C@@H]1O | 590 |  | 
10 | OC[C@H]1O[C@@H](c2cc(Cc3cc4cccccc-4c3)ccc2Cl)[C@H](O)[C@@H](O)[C@@H]1O | 200 | 70 nM | 
11 | Cc1cc(Cc2cccc([C@@H]3O[C@H](CO)[C@@H](O)[C@H](O)[C@H]3O)c2)c2cccccc1-2 |  | 44000 nM | 
12 | OC[C@H]1O[C@@H](c2cccc(Cc3ccc4cccc-4cc3)c2)[C@H](O)[C@@H](O)[C@@H]1O | 230 |  | 
13 | CCc1c(Cc2cccc([C@@H]3O[C@H](CO)[C@@H](O)[C@H](O)[C@H]3O)c2)cc2cccccc1-2 | > 1.9 | 5200 nM | 
